These results are taken from ChEMBL document CHEMBL1147110, “Antifungal drug susceptibility profile of Pichia anomala isolates from patients presenting with nosocomial fungemia” (2007).

What all share (format): functional
Assay [1] deals with Wickerhamomyces anomalus. The assay is described as follows: Antimicrobial susceptibility of Pichia anomala from nosocomial fungemia patient assessed as percent susceptible isolates at 4 ug/ml by EUCAST method. The procedure, abridged: (§1)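 58 P. anomala isolates (52 unrelated bloodstream isolates from Brazil, Argentina and Spain; 6 from unknown US clinical specimens). EUCAST broth microdilution, 24 h incubation, spectrophotometric reading at 530 nm. The MIC endpoint was ≥95% inhibition versus the drug-free control for the polyene and ≥50% for azoles and the echinocandin. Cumulative % of isolates inhibited at each MIC was recorded.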

The subject of assay [2] is Wickerhamomyces anomalus. The assay is described as follows: Antimicrobial susceptibility of Pichia anomala from nosocomial fungemia patient assessed as percent susceptible isolates at 0.06 ug/ml by CLSI method. Summed up: (§2)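 CLSI broth microdilution on 58 P. anomala isolates: 52 unrelated bloodstream isolates (36 Brazil, 13 Argentina, 3 Spain) and 6 from unknown clinical specimens (USA). Fluconazole was tested at 0.12–64 µg/ml. MICs were read spectrophotometrically at 530 nm after 48 h. Endpoints were ≥95% inhibition vs drug-free control for amphotericin B, and ≥50% for azoles and caspofungin. Results are given as cumulative % of isolates at each MIC.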

For assay [3], the system named is Wickerhamomyces anomalus. The experiment in a line: Antimicrobial susceptibility of Pichia anomala from nosocomial fungemia patient assessed as percent susceptible isolates at 16 ug/ml by EUCAST method. The procedure, abridged:
as §1

For assay [4], the system named is Wickerhamomyces anomalus. The assay is described as follows: Antimicrobial susceptibility of Pichia anomala from nosocomial fungemia patient assessed as percent susceptible isolates at 2 ug/ml by EUCAST method. Summed up: as §1
For assay [5], the system named is Wickerhamomyces anomalus. The experiment in a line: Antimicrobial susceptibility of Pichia anomala from nosocomial fungemia patient assessed as percent susceptible isolates at 0.03 ug/ml by EUCAST method. The procedure, abridged:
(§3)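 EUCAST broth microdilution on the same 58 P. anomala isolates (52 bloodstream isolates from Brazil, Argentina and Spain; 6 from USA). MICs were read spectrophotometrically at 530 nm after 24 h incubation. Endpoints were complete or nearly complete (≥95%) inhibition for amphotericin B, and ≥50% inhibition for azoles and caspofungin, relative to drug-free control. Isolates were tallied as cumulative % per MIC.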

For assay [6], the system named is Wickerhamomyces anomalus. The experiment in a line: Antimicrobial susceptibility of Pichia anomala from nosocomial fungemia patient assessed as percent susceptible isolates at 0.25 ug/ml by EUCAST method. The procedure, abridged:
as §1

Assay [7] deals with Wickerhamomyces anomalus. The experiment in a line: Antimicrobial susceptibility of Pichia anomala from nosocomial fungemia patient assessed as percent susceptible isolates at 0.12 ug/ml by EUCAST method. Summed up: as §3
Assay [8] relates to Wickerhamomyces anomalus. The assay is described as follows: Antimicrobial susceptibility of Pichia anomala from nosocomial fungemia patient assessed as percent susceptible isolates at 0.12 ug/ml by CLSI method. The procedure, abridged:
(§4)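 58 P. anomala isolates (52 unrelated bloodstream isolates from Brazil, Argentina and Spain; 6 from unknown US clinical specimens). CLSI broth microdilution, 48 h incubation, read at 530 nm. The MIC endpoint was ≥95% inhibition versus the drug-free well for the polyene and ≥50% for azoles and the echinocandin. Cumulative % of isolates inhibited at each MIC was recorded, with susceptibility assigned by CLSI interpretive criteria.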

For assay [9], the system named is Wickerhamomyces anomalus. The experiment in a line: Antimicrobial susceptibility of Pichia anomala from nosocomial fungemia patient assessed as percent susceptible isolates at 2 ug/ml by CLSI method. The procedure, abridged:
as §4

The test system of assay [10] is Wickerhamomyces anomalus. The experiment in a line: Antimicrobial susceptibility of Pichia anomala from nosocomial fungemia patient assessed as percent susceptible isolates by EUCAST method. Summed up: as §3
Assay [11] deals with Wickerhamomyces anomalus. The assay is described as follows: Antimicrobial susceptibility of Pichia anomala from nosocomial fungemia patient assessed as percent susceptible isolates at 1 ug/ml by CLSI method. Summed up: as §2
The test system of assay [12] is Wickerhamomyces anomalus. The experiment in a line: Antimicrobial susceptibility of Pichia anomala from nosocomial fungemia patient assessed as percent susceptible isolates at 0.25 ug/ml by CLSI method. Summed up:
as §2

The subject of assay [13] is Wickerhamomyces anomalus. The experiment in a line: Antimicrobial susceptibility of Pichia anomala from nosocomial fungemia patient assessed as percent susceptible isolates at 8 ug/ml by CLSI method. Summed up:
as §4

Assay [14] relates to Wickerhamomyces anomalus. The assay is described as follows: Antimicrobial susceptibility of Pichia anomala from nosocomial fungemia patient assessed as percent susceptible isolates at 4 ug/ml by CLSI method. The procedure, abridged: as §4
Assay [15] concerns Wickerhamomyces anomalus. The assay is described as follows: Antimicrobial susceptibility of Pichia anomala from nosocomial fungemia patient assessed as percent susceptible isolates at 0.06 ug/ml by EUCAST method. Summed up:
as §3

Assay [16] deals with Wickerhamomyces anomalus. The experiment in a line: Antimicrobial susceptibility of Pichia anomala from nosocomial fungemia patient assessed as percent susceptible isolates at 8 ug/ml by EUCAST method. Summed up:
as §1

Assay [17] deals with Wickerhamomyces anomalus. The assay is described as follows: Antimicrobial susceptibility of Pichia anomala from nosocomial fungemia patient assessed as percent susceptible isolates at 0.5 ug/ml by EUCAST method. The procedure, abridged: as §3
In assay [18] the test system is Wickerhamomyces anomalus. The experiment in a line: Antimicrobial susceptibility of Pichia anomala from nosocomial fungemia patient assessed as percent susceptible isolates by CLSI method. The procedure, abridged: as §4
Assay [19] has as its system Wickerhamomyces anomalus. The experiment in a line: Antimicrobial susceptibility of Pichia anomala from nosocomial fungemia patient assessed as percent susceptible isolates at 0.03 ug/ml by CLSI method. The procedure, abridged: as §2
Assay [20] concerns Wickerhamomyces anomalus. The assay is described as follows: Antimicrobial susceptibility of Pichia anomala from nosocomial fungemia patient assessed as percent susceptible isolates at 0.015 ug/ml by CLSI method. Summed up:
as §2

The subject of assay [21] is Wickerhamomyces anomalus. The assay is described as follows: Antimicrobial susceptibility of Pichia anomala from nosocomial fungemia patient assessed as percent susceptible isolates at 1 ug/ml by EUCAST method. The procedure, abridged: as §3
For assay [22], the system named is Wickerhamomyces anomalus. The assay is described as follows: Antimicrobial susceptibility of Pichia anomala from nosocomial fungemia patient assessed as percent susceptible isolates at 0.015 ug/ml by EUCAST method. The procedure, abridged: as §3
The subject of assay [23] is Wickerhamomyces anomalus. The assay is described as follows: Antimicrobial susceptibility of Pichia anomala from nosocomial fungemia patient assessed as percent susceptible isolates at 16 ug/ml by CLSI method. The procedure, abridged: as §4
Assay [24] has as its system Wickerhamomyces anomalus. The experiment in a line: Antimicrobial susceptibility of Pichia anomala from nosocomial fungemia patient assessed as percent susceptible isolates at 0.5 ug/ml by CLSI method. Summed up: as §4

The structures appear in SMILES notation.

On to `OC(Cn1cncn1)(Cn1cncn1)c1ccc(F)cc1F` [FLUCONAZOLE], for which the Activity in assay [1] is given as 55.1%; in [2], 0%; in assay [3] it was 100%; in assay [4], 22.4%; in assay [5], 0%; in assay [6] it was 0%. The Activity in assay [7] came to 0%; in [8], 0%; in [9], 15.5%; in [10], 93%; in assay [11] it was 0%; in assay [12], 0%. The Activity in assay [13] is recorded as 93%; in [14], 56.8%; in assay [15], 0%; in [16] it was 96.5%; in [17], 0%; in assay [18], 96.6%. Moreover, the Activity was 0% in [19]; 0% in [20]; 0% in assay [21]; 0% in assay [22]; 100% in assay [23]. In assay [24], the “Cumulative percent of isolates inhibited” value amounted to 0%.
As for `C[C@@H](c1ncncc1F)[C@](O)(Cn1cncn1)c1ccc(F)cc1F` [VORICONAZOLE], the “Cumulative percent of isolates inhibited” value in [2] was 18.9%; in assay [12], 96.5%; in [19], 3.4%; in assay [24], 100%. In addition, the Activity in assay [5] came out at 3.4%; in assay [6], 100%; in assay [7] it was 65.5%; in [8], 39.6%; in [10], 100%; in assay [15], 29.3%. Also, the results for the Activity in [18], in [20] and in [22] were 100%, 0% and 0%, respectively.
In the case of `CCC(C)n1ncn(-c2ccc(N3CCN(c4ccc(OCC5COC(Cn6cncn6)(c6ccc(Cl)cc6Cl)O5)cc4)CC3)cc2)c1=O` (stereo not given) [ITRACONAZOLE], the “Cumulative percent of isolates inhibited” value in assay [2] stood at 12%; in [12], 74.1%; in assay [19], 0%; in assay [24], 96.5%. In addition, the Activity in assay [5] turned out to be 0%; in [6], 91.2%; in [7] it was 39.5%; in [8] it was 36.1%; in assay [10], 39.6%; in assay [11], 100%. In addition, the Activity in assay [15] was found to be 7%; in assay [17] it was 98.2%; in assay [18], 36.2%; in assay [20], 1.7%; in assay [21] it was 100%; in assay [22], 0%.
For `CC[C@H](C)C[C@H](C)CCCCCCCCC(=O)N[C@H]1C[C@@H](O)[C@@H](NCCN)NC(=O)[C@@H]2[C@@H](O)CCN2C(=O)[C@H]([C@H](O)CCN)NC(=O)[C@H]([C@H](O)[C@@H](O)c2ccc(O)cc2)NC(=O)[C@@H]2C[C@@H](O)CN2C(=O)[C@H]([C@@H](C)O)NC1=O` [CASPOFUNGIN], the “Cumulative percent of isolates inhibited” value in assay [2] was 17.2%; in assay [12], 100%; in assay [19] it was 1.7%. For the same molecule, the Activity in [5] was 12%; in assay [7], 100%; in [8] it was 84.5%; in [10] it was 100%; in [15] it was 70.6%; in assay [18] it was 100%. In addition, the Activity in assay [20] and in [22] was 0% in each case.
For the molecule `C[C@@H]1[C@H](O)[C@@H](C)/C=C/C=C/C=C/C=C/C=C/C=C/C=C/[C@H](O[C@@H]2O[C@H](C)[C@@H](O)[C@H](N)[C@@H]2O)C[C@@H]2O[C@](O)(C[C@@H](O)C[C@@H](O)[C@H](O)CC[C@@H](O)C[C@@H](O)CC(=O)O[C@H]1C)C[C@H](O)[C@H]2C(=O)O` [AMPHOTERICIN B], the “Cumulative percent of isolates inhibited” value in [2] came to 0%; in assay [12], 36%; in assay [19], 0%; in assay [24], 88%. Moreover, the Activity in assay [5] is given as 0%; in assay [6], 55.1%; in [7], 15.5%; in assay [8], 12%; in [10], 100%; in assay [11], 100%. The Activity is 0% in assay [15]; 94.7% in [17]; 100% in assay [18]; 0% in [20]; 100% in assay [21]; 0% in [22].
